Assay outcomes (PubChem BioAssay)
This is a sample that favours compounds with a hit; in the whole collection about 2.1% have one here.
RORa activator – RORA (human) activation | P35398 | CHO-K1 Gal4-RORA LBD luciferase reporter, luminescence; percent increase over mock-subtracted basal signal | activation, % at 10 µM | 65,000 tested, 1.5% active;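 active = activation above the mean of all tested compounds plus 3 SD, cut at about 49% in these data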;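 note: 0% = DMSO-treated RORA cells and 100% = added signal equal to DMSO minus mock-transfected cells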
MT1-MMP txn act – MT1-MMP promoter transcription activation. HT1080 MT1-MMP promoter luciferase reporter, luminescence, overnight; active compounds read high. activation factor at 10 µM. 86,000 tested, 0.16% active. AID 750;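 active = activation factor of at least 2 for MT1-MMP transcription at 10 µM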
TNAP act mid DEA – activators of human TNAP at intermediate phosphate acceptor; purified TNAP, CDP-star luminescence, 100 mM DEA, 30 min; active compounds read high; scale: 0 levamisole-inhibited, 1 vehicle-only enzyme; activation factor at 20 µM; 64,000 tested, under 10 active;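 active = activation factor of at least 2 at 20 µM, relative to controls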
Target sequence (P05186 whole entry, looked up): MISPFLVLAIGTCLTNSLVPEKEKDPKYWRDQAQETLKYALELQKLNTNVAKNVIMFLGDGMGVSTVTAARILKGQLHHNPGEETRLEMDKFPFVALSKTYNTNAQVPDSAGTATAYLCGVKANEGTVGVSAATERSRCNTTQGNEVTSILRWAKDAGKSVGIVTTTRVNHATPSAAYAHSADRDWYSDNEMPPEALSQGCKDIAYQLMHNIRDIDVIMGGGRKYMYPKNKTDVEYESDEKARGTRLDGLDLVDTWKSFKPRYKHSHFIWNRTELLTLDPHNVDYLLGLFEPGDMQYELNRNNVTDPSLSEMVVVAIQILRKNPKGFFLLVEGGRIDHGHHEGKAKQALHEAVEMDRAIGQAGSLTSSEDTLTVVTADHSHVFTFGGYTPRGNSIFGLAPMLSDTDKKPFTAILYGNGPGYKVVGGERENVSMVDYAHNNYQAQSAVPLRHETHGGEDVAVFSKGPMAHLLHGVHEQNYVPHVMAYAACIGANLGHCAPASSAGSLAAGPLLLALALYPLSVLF
SF1 activator – activators of human nuclear receptor SF-1; CHO-K1 Gal4-SF-1 LBD luciferase reporter; % increase over DMSO SF-1-specific signal; Q13285; AID 522; activation, % at 10 µM; 65,000 tested, 1.9% active;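 active = activation above the mean activation of all tested compounds plus 3 SD, cut at about 50% in these data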
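Material: CHO-K1 cells with Gal4–hSF-1 LBD chimera plus Gal4-driven luciferase / Input: 4,000 CHO-K1 cells per well / Incubation: compound exposure 20 h at 37 °C / Signal: luminescence read 15 min after SteadyLite luciferase reagent, after room-temperature equilibration / Read-out: percent activation versus DMSO / Benchmarks: DMSO negative control and −SF1 background wells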
CD11b adhes inh – CD11b/CD18-fibrinogen binding inhibition; inhibition, % at 10 µM; AID 1497; K562 CD11b/CD18 adhesion to fibrinogen, ATPlite luminescence; Mn2+ added to activate the integrin; P05107+P11215; 93,000 tested, 0.54% active;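 active = primary inhibition of 50% or more at 10 µM, then 40% or more on retest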
CD11b adhes enh – enhancers of human CD11b/CD18 binding to fibrinogen; P05107+P11215; K562 CD11b/CD18 adhesion to fibrinogen, ATPlite luminescence; activation, % at 10 µM; 93,000 tested, 0.07% active;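 active = 10 µM primary screen giving 50% or more activity, confirmed by 40% or more on retest at that dose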
* hit, by the source's call; nt = no result given.

SMILES	RORa activator	MT1-MMP txn act	TNAP act mid DEA	SF1 activator	CD11b adhes inh	CD11b adhes enh
C=CCNc1ncnc2c1cnn2-c1ccc(Cl)cc1	28	1.6	1	50*	0	1
O=C(O)CSc1nnnn1-c1ccc2c(c1)OCCO2	nt	nt	nt	nt	0	-4
Cc1nc2nc(-c3ccc(Cl)cc3)cn2nc1C	nt	nt	nt	nt	-5	-3
O=C(Nc1ccc(CN2CCOCC2)cc1)c1ccccc1F	nt	1.6	nt	nt	nt	nt
CCOC(=O)c1cn(Cc2ccccc2)c(C(=O)OC(C)(C)C)c1O	nt	1.2	nt	nt	nt	nt
O=C(O)c1ccccc1C(=O)Nc1ccccc1	-8	1	0.9	-18	nt	nt
COCCN1C(=O)c2ccccc2C(C(=O)N2CCN(c3ccccc3)CC2)C1c1ccc(F)cc1 (centres undefined)	nt	1.3	nt	nt	-3	-2
Cc1ccccc1-c1nc2ccccc2[nH]1	nt	2*	nt	nt	nt	nt
COc1ccc(NC(=O)Nc2ccc(N(C)C)cc2)cc1	58*	1.2	0.9	29	-15	-9
Clc1cc(Cl)c2nc(N3CCOCC3)sc2c1	21	1.5	0.9	58*	nt	nt
N#CC1=C(N)Oc2c(O)cc3ccccc3c2C1c1ccsc1 (centres undefined)	nt	nt	nt	nt	70*	-3
Cc1ccccc1-c1nc(CN2CCC(C(=O)N3CCN(c4ccccn4)CC3)CC2)c(C)o1	18	1.2	1	6	15	-4
c1ccc2sc(-c3ccc4c(c3)OCO4)nc2c1	-25	0.8	0.9	-37	20	-3
CCOc1ccccc1-n1nnnc1SCC(=O)NC(=O)Nc1ccc2c(c1)OCCO2	nt	1	nt	nt	4	3
CN(C)c1ccc(NC(=O)Nc2ccc3snnc3c2)cc1	56*	1.3	0.9	48	-3	-2
Cc1cccc(-n2nnc(C(=O)Nc3ccc(F)cc3)c2N)c1	82*	1.6	0.9	100*	1	22
CC(C)c1nnc(NC(=O)c2cnccn2)s1	32	1.4	0.9	51*	-9	2
Cc1cccc(OCCC(=O)N(C)CC(=O)Nc2cccc3ccccc23)c1	nt	nt	nt	nt	12	3
Cc1csc2nc(CSc3ccc(Cl)cc3)cn12	-6	0.9	0.8	32	-2	-2
COc1ccc(/C(N)=N/OC(=O)Cc2ccc(OC)c(OC)c2)cc1	nt	nt	nt	nt	22	-8
COc1cccc2c(=O)c(C(=O)NCc3cccs3)c[nH]c12	26	1.7	0.8	119*	9	6
COc1ccc(C)cc1NC(=O)C(CCS(C)(=O)=O)NC(C)=O (centres undefined)	nt	nt	nt	nt	-15	-4
Cc1cccc(-c2nc(CSCC(=O)N3CCN(Cc4ccc5c(c4)OCO5)CC3)c(C)o2)c1	-8	0.9	0.8	-35	81*	-5
COc1ccc(/C=N/n2c(C)cc(C)c(C(N)=O)c2=O)cc1	nt	1.1	nt	nt	-25	-3
CC1CCCCN1C(=S)Nc1ccc(OC(F)F)cc1 (centres undefined)	nt	nt	nt	nt	5	-7
SMILES	RORa activator	MT1-MMP txn act	TNAP act mid DEA	SF1 activator	CD11b adhes inh	CD11b adhes enh
COc1ccc(N2C(=O)CCC2(C#N)c2ccc(Br)cc2)cc1 (centres undefined)	nt	1.2	nt	nt	-22	-3
Fc1cnc(N2CCOCC2)nc1N1CCc2ccccc21	6	1.2	0.9	55*	nt	nt
c1cn2cc(CSC3CCCCC3)nc2s1	30	1.4	0.9	60*	nt	-1
CC(C)OC(=O)CSc1nnnn1-c1ccc2c(c1)OCCO2	54*	1.5	0.8	69*	-1	6
CCCc1cc(=O)n2[nH]c(-c3ccc(Br)cc3)cc2n1	38	1.6	1	112*	nt	nt
O=c1[nH]c(-c2ccccc2F)nc2c1sc(=S)n2Cc1ccccc1	nt	nt	nt	nt	92	-4
Cc1ccc2[nH]c3c(NCc4ccco4)ncnc3c2c1	-8	1.9	0.9	-18	76*	-7
Cn1cccc1C(=O)OCc1cc(Cl)cc2c1OCOC2	24	1.5	0.9	60*	-17	-4
CCOc1nc(NC(=O)NS(=O)(=O)Oc2cccc(Cl)c2)nc(-c2ccccc2)n1	nt	1.4	nt	nt	nt	nt
CC(=O)c1cccc(NC(=O)c2cnn3ccccc23)c1	9	1	1	67*	8	-2
CN(C)c1cccc(C(=O)Nc2ccc3nc4n(c(=O)c3c2)CCCCC4)c1	nt	nt	nt	nt	-1	4
COc1ccc(C(NC(=O)N2CC(C)OC(C)C2)C(Cl)(Cl)Cl)cc1F (centres undefined)	nt	nt	nt	nt	-4	5
CCOC(=O)Cc1nnc2c(Nc3ccccc3F)nc3nonc3n12	-10	1.1	0.8	13	99*	-11
COc1ccc2nc(N3CCCCC3)c(C#N)cc2c1	31	1.3	1.1	50*	-11	3
CC1(C)C2CCC1(C)C(OCC[N+](C)(C)CC(=O)OC1CCCCC1)C2 (centres undefined)	nt	nt	nt	nt	9	2
OC(c1cccs1)(c1cccs1)C1C[N+]2(CF)CCC1CC2 (centres undefined)	nt	nt	nt	nt	-15	-3
COc1ccc(NC(=O)Nc2nccs2)cc1	64*	1.1	0.9	73*	26	-4
CNCc1ccccc1OCC(=O)Nc1ccccc1OC	nt	1.4	nt	nt	-39	2
Cc1ncsc1C(=O)Nc1nc2c(s1)CC(C)CC2 (centres undefined)	56*	1.1	1	62*	19	-2
COc1cccc(N2CCN(c3ccc(S(=O)(=O)N4CCCC4)cc3)CC2)c1	nt	nt	nt	nt	-3	-2
COC(=O)c1sc(NC(=O)c2oc3ccccc3c2C)nc1C	61*	2.3*	1	58*	0	0
CC(C)c1ccc(NC(=O)c2ccc(Br)o2)cc1	nt	1	nt	nt	nt	nt
COC(=O)/C(=C(/F)Sc1cc(C)c(O)c(C)c1)C(F)(F)F	nt	1.1	nt	nt	55*	-7
O=C(C[n+]1cc2ccccc2c2ccccc21)c1ccccc1	nt	nt	nt	nt	-5	-3
N#CC(c1ccccc1)c1ccc(C(=O)c2ccc(F)cc2)cc1 (centres undefined)	nt	1.1	nt	nt	87*	-7
SMILES	RORa activator	MT1-MMP txn act	TNAP act mid DEA	SF1 activator	CD11b adhes inh	CD11b adhes enh
c1ccc(-c2noc(-c3cccc4ccccc34)n2)cc1	61*	2*	1	65*	nt	nt
CC1(c2ccccc2)CC(C)(C)N2C(=O)C3(C(C#N)=C(N)Oc4cc(O)ccc43)c3cccc1c32 (centres undefined)	nt	1	nt	nt	30	-7
CCOC(=O)N1CCC(N2CCN(S(=O)(=O)c3ccc4ccccc4c3)CC2)CC1	nt	nt	nt	nt	-31	-6
Cc1ccc(NC(=O)c2ccc(OC(=O)c3cc4ccccc4o3)cc2)cc1	nt	nt	nt	nt	1	3
C#CCn1cc(/C=N/Nc2nc3ccccc3[nH]2)c2ccccc21	nt	nt	nt	nt	16	2
CCOc1ccc(-c2cc(C(=O)N3CCN(C)CC3)c3ccccc3n2)cc1	36	1.2	1	35	28	-3
O=C(Nc1ccc2c(c1)nc1n2CCSC1)c1ccccc1	-25	0.6	0.8	19	nt	nt
COc1ccc(NC(=O)c2sc(SC)nc2N)cc1	62*	1.7	0.9	61*	3	-1
CCOc1ccc2nc(N3CCOCC3)nc(C)c2c1	51*	1	1	47	-26	-2
